Measurements as given in ChEMBL document CHEMBL2440094, “Thiazolidinone-peptide hybrids as dengue virus protease inhibitors with antiviral activity in cell culture” (J Med Chem, 2013).
The source made the active and inactive calls. The calls are words filed in the database; no cut-off is given here.

system: Dengue virus; assay: Inhibition of Dengue virus NS2B-NS3 protease expressed in Escherichia coli BL 21 (DE3) using Abz-Nle-Lys-Arg-Arg-Ser-3-(NO2)Tyr as substrate at 50 uM after 15 mins; conditions: not given

**Q.** Which inhibition does the source give for `CCCC[C@H](NC(=O)[C@H](CCCCN)NC(=O)[C@H](CCCNC(=N)N)NC(=O)c1ccc(/C=C2\SC(=S)N(Cc3ccc(C)cc3)C2=O)cc1)C(N)=O` here?
**A.** 99.1%

**Q.** For `CCCC[C@H](NC(=O)[C@H](CCCCN)NC(=O)[C@H](CCCNC(=N)N)NC(=O)c1ccc(/C=C2\SC(=S)N(Cc3ccccc3)C2=O)cc1)C(N)=O`, which inhibition is on record?
**A.** 99.3%

**Q.** With `CCCC[C@H](NC(=O)[C@H](CCCCN)NC(=O)[C@H](CCCNC(=N)N)NC(=O)c1ccc(/C=C2\SC(=S)N(Cc3ccc(F)cc3)C2=O)cc1)C(N)=O` as the compound, how does the inhibition read?
**A.** 99.4%

system: Dengue virus; assay: Mixed/noncompetitive type inhibition of Dengue virus NS2B-NS3 protease expressed in Escherichia coli BL 21 (DE3) using Abz-Nle-Lys-Arg-Arg-Ser-3-(NO2)Tyr as substrate by Cornish-Bowden plot analysis; conditions: not given
Summary of the method: (§1)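 DEN2 NS2B–NS3 FRET assay run at inhibitor 0–6 μM (prior-series compounds 5–50 μM) and substrate 50, 100, 150 and 200 μM, in triplicate, with inner-filter correction. Ki from Dixon plots (1/v vs [I]) and Ki′ from Cornish-Bowden plots (S/v vs [I]). Inhibition mode assigned from these plots.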

**Q.** For `CCCC[C@H](NC(=O)[C@H](CCCCN)NC(=O)[C@H](CCCNC(=N)N)NC(=O)c1ccc(/C=C2\SC(=S)N(Cc3ccc(C)cc3)C2=O)cc1)C(N)=O`, which inhibition is on record?
**A.** Active

**Q.** Which inhibition does the source give for `CCCC[C@H](NC(=O)[C@H](CCCCN)NC(=O)[C@H](CCCNC(=N)N)NC(=O)c1ccc(/C=C2\SC(=S)N(Cc3ccccc3)C2=O)cc1)C(N)=O` here?
**A.** Active

system: not listed separately; assay: Inhibition of Dengue virus NS2B-NS3 protease expressed in Escherichia coli BL 21 (DE3) using Abz-Nle-Lys-Arg-Arg-Ser-3-(NO2)Tyr as substrate assessed as enzyme-inhibitor complex by Cornish-Bowden plot analysis; conditions: in the assay text read “Dixon plot” for “Cornish-Bowden plot”; summary of the method: as §1

**Q.** For `CCCC[C@H](NC(=O)[C@H](CCCCN)NC(=O)[C@H](CCCNC(=N)N)NC(=O)c1ccc(/C=C2\SC(=S)N(Cc3ccc(C)cc3)C2=O)cc1)C(N)=O`, which Ki is on record?
**A.** 6.2 µM

**Q.** Which Ki does the source give for `CCCC[C@H](NC(=O)[C@H](CCCCN)NC(=O)[C@H](CCCNC(=N)N)NC(=O)c1ccc(/C=C2\SC(=S)N(Cc3ccccc3)C2=O)cc1)C(N)=O` here?
**A.** 8.8 µM

**Q.** With `CCCC[C@H](NC(=O)[C@H](CCCCN)NC(=O)[C@H](CCCNC(=N)N)NC(=O)c1ccc(/C=C2\SC(=S)N(Cc3ccc(F)cc3)C2=O)cc1)C(N)=O` as the compound, how does the Ki read?
**A.** > 10 µM

system: not listed separately; assay: Inhibition of Dengue virus NS2B-NS3 protease expressed in Escherichia coli BL 21 (DE3) using Abz-Nle-Lys-Arg-Arg-Ser-3-(NO2)Tyr as substrate assessed as enzyme-substrate-inhibitor complex by Cornish-Bowden plot analysis; conditions: not given; summary of the method: as §1

**Q.** For `CCCC[C@H](NC(=O)[C@H](CCCCN)NC(=O)[C@H](CCCNC(=N)N)NC(=O)c1ccc(/C=C2\SC(=S)N(Cc3ccc(C)cc3)C2=O)cc1)C(N)=O`, which Ki is on record?
**A.** 7.6 µM

**Q.** With `CCCC[C@H](NC(=O)[C@H](CCCCN)NC(=O)[C@H](CCCNC(=N)N)NC(=O)c1ccc(/C=C2\SC(=S)N(Cc3ccccc3)C2=O)cc1)C(N)=O` as the compound, how does the Ki read?
**A.** 5.5 µM

**Q.** Which Ki does the source give for `CCCC[C@H](NC(=O)[C@H](CCCCN)NC(=O)[C@H](CCCNC(=N)N)NC(=O)c1ccc(/C=C2\SC(=S)N(Cc3ccc(F)cc3)C2=O)cc1)C(N)=O` here?
**A.** 7.9 µM

system: West Nile virus; assay: Inhibition of West Nile virus NS2B-NS3 protease expressed in Escherichia coli BL 21 (DE3) using Abz-Gly-Leu-Lys-Arg-Gly-Gly-3-(NO2)Tyr as substrate at 50 uM after 15 mins; conditions: not given

**Q.** For `CCCC[C@H](NC(=O)[C@H](CCCCN)NC(=O)[C@H](CCCNC(=N)N)NC(=O)c1ccc(/C=C2\SC(=S)N(Cc3ccc(C)cc3)C2=O)cc1)C(N)=O`, which inhibition is on record?
**A.** 96.3%

**Q.** With `CCCC[C@H](NC(=O)[C@H](CCCCN)NC(=O)[C@H](CCCNC(=N)N)NC(=O)c1ccc(/C=C2\SC(=S)N(Cc3ccccc3)C2=O)cc1)C(N)=O` as the compound, how does the inhibition read?
**A.** 92.4%

**Q.** Which inhibition does the source give for `CCCC[C@H](NC(=O)[C@H](CCCCN)NC(=O)[C@H](CCCNC(=N)N)NC(=O)c1ccc(/C=C2\SC(=S)N(Cc3ccc(F)cc3)C2=O)cc1)C(N)=O` here?
**A.** 97.9%

system: Dengue virus; assay: Uncompetitive inhibition of Dengue virus NS2B-NS3 protease expressed in Escherichia coli BL 21 (DE3) using Abz-Nle-Lys-Arg-Arg-Ser-3-(NO2)Tyr as substrate by Cornish-Bowden plot analysis; conditions: not given; summary of the method: as §1

**Q.** With `CCCC[C@H](NC(=O)[C@H](CCCCN)NC(=O)[C@H](CCCNC(=N)N)NC(=O)c1ccc(/C=C2\SC(=S)N(Cc3ccc(F)cc3)C2=O)cc1)C(N)=O` as the compound, how does the inhibition read?
**A.** Active

system: not listed separately; assay: Inhibition of Dengue virus NS2B-NS3 protease expressed in Escherichia coli BL 21 (DE3) using Abz-Nle-Lys-Arg-Arg-Ser-3-(NO2)Tyr as substrate after 15 mins; conditions: not given

**Q.** With `CCCC[C@H](NC(=O)[C@H](CCCCN)NC(=O)[C@H](CCCNC(=N)N)NC(=O)c1ccc(/C=C2\SC(=S)N(Cc3ccc(C)cc3)C2=O)cc1)C(N)=O` as the compound, how does the IC50 read?
**A.** 7.5 µM

**Q.** For `CCCC[C@H](NC(=O)[C@H](CCCCN)NC(=O)[C@H](CCCNC(=N)N)NC(=O)c1ccc(/C=C2\SC(=S)N(Cc3ccccc3)C2=O)cc1)C(N)=O`, which IC50 is on record?
**A.** 10.9 µM

**Q.** Which IC50 does the source give for `CCCC[C@H](NC(=O)[C@H](CCCCN)NC(=O)[C@H](CCCNC(=N)N)NC(=O)c1ccc(/C=C2\SC(=S)N(Cc3ccc(F)cc3)C2=O)cc1)C(N)=O` here?
**A.** > 10 µM

target: Prothrombin (Homo sapiens) (UniProt P00734); assay: Inhibition of thrombin (unknown origin) using Boc-Val-Pro-Arg-AMC as substrate at 25 uM after 10 mins by continuous fluorimetric assay; conditions: not given
Summary of the method: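 Thrombin (10 nM) preincubated 15 min with inhibitor (25 μM final) in 50 mM Tris-HCl pH 7.5, 150 mM NaCl, 0.05% Tween 20. Boc-Val-Pro-Arg-AMC then added to 50 μM (Km 16 μM). Fluorescence (ex 355 nm, em 460 nm) followed for 10 min as slope. Triplicate; percent inhibition versus no-inhibitor control.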

**Q.** For `CCCC[C@H](NC(=O)[C@H](CCCCN)NC(=O)[C@H](CCCNC(=N)N)NC(=O)c1ccc(/C=C2\SC(=S)N(Cc3ccc(C)cc3)C2=O)cc1)C(N)=O`, which inhibition is on record?
**A.** 10.9%

**Q.** Which inhibition does the source give for `CCCC[C@H](NC(=O)[C@H](CCCCN)NC(=O)[C@H](CCCNC(=N)N)NC(=O)c1ccc(/C=C2\SC(=S)N(Cc3ccccc3)C2=O)cc1)C(N)=O` here?
**A.** 13.1%

**Q.** For `CCCC[C@H](NC(=O)[C@H](CCCCN)NC(=O)[C@H](CCCNC(=N)N)NC(=O)c1ccc(/C=C2\SC(=S)N(Cc3ccc(F)cc3)C2=O)cc1)C(N)=O`, which inhibition is on record?
**A.** 9.6%
